In brackets after ≈: the same amount, converted by molar mass.
Tests used:
Escherichia coli = assay: Antibacterial activity against multidrug-resistant Escherichia coli BW25113 harboring AcrB deletion mutant by two-fold broth dilution method; assay type: functional
Method in brief: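 Two-fold broth dilution MIC against an isogenic BW25113 strain with AcrB deleted, run alongside the AcrB-expressing parent. The test was done to define sub-inhibitory levels for later checkerboard work.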

[1] = biological target: T1, Multidrug efflux pump subunit AcrB (Escherichia coli (strain K12)) (UniProt P31224); assay: Inhibition of AcrB in multidrug-resistant Escherichia coli BW25113 assessed as potentiation of levofloxacin-induced antibacterial activity by measuring levofloxacin MIC at 128 ug/ml by checkerboard titration method (reference value: 0.06 ug/ml); conditions: dose 128.0 µg/ml
T1 sequence (whole entry): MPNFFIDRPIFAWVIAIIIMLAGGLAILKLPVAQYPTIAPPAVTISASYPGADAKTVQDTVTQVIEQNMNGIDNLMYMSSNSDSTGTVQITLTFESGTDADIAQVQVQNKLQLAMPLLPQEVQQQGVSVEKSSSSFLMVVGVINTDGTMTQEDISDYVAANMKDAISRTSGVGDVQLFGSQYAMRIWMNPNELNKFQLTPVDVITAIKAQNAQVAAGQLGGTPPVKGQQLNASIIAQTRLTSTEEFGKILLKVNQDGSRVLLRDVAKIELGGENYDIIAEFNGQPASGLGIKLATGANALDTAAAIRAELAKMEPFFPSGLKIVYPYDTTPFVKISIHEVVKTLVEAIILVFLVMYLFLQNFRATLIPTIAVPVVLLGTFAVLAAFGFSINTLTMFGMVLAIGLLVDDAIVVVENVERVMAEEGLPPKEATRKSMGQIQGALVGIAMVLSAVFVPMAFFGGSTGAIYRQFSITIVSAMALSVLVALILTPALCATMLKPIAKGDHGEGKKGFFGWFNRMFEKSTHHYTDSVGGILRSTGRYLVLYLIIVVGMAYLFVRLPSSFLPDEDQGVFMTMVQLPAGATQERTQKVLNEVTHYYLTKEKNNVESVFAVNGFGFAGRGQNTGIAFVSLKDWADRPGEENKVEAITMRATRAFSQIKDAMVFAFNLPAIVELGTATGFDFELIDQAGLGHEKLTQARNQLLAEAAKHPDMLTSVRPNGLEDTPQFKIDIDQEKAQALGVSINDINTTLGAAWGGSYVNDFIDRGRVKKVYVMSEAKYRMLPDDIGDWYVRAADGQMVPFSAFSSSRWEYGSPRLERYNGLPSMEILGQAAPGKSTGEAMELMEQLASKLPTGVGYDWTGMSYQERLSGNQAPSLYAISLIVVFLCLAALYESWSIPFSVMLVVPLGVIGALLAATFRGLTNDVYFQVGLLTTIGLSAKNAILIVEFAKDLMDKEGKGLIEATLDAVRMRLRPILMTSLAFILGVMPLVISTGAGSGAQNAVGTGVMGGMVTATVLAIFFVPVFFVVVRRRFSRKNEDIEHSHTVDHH

[2] = biological target: T1, Multidrug efflux pump subunit AcrB (Escherichia coli (strain K12)); assay: Inhibition of AcrB in multidrug-resistant Escherichia coli BW25113 assessed as potentiation of levofloxacin-induced antibacterial activity by measuring levofloxacin MIC at 64 ug/ml by checkerboard titration method (reference value: 0.06 ug/ml); conditions: dose 64.0 µg/ml
[3] = biological target: T1, Multidrug efflux pump subunit AcrB (Escherichia coli (strain K12)); assay: Inhibition of AcrB in multidrug-resistant Escherichia coli BW25113 assessed as potentiation of tetraphenylphosphonium-induced antibacterial activity by measuring tetraphenylphosphonium MIC at 128 ug/ml by checkerboard titration method (reference value: 1024 ug/ml); conditions: dose 128.0 µg/ml
[4] = biological target: T1, Multidrug efflux pump subunit AcrB (Escherichia coli (strain K12)); assay: Inhibition of AcrB in multidrug-resistant Escherichia coli BW25113 assessed as potentiation of erythromycin-induced antibacterial activity by measuring erythromycin MIC at 128 ug/ml by checkerboard titration method (reference value: 64 ug/ml); conditions: dose 128.0 µg/ml
[5] = biological target: T1, Multidrug efflux pump subunit AcrB (Escherichia coli (strain K12)); assay: Inhibition of AcrB in multidrug-resistant Escherichia coli BW25113 assessed as potentiation of levofloxacin-induced antibacterial activity by measuring levofloxacin MIC at 32 ug/ml by checkerboard titration method (reference value: 0.06 ug/ml); conditions: dose 32.0 µg/ml
[6] = biological target: T1, Multidrug efflux pump subunit AcrB (Escherichia coli (strain K12)); conditions: Escherichia coli BW25113; dose 128.0 µg/ml
[7] = biological target: T1, Multidrug efflux pump subunit AcrB (Escherichia coli (strain K12)); assay: Inhibition of AcrB in multidrug-resistant Escherichia coli BW25113 assessed as potentiation of chloramphenicol-induced antibacterial activity by measuring chloramphenicol MIC at 16 ug/ml by checkerboard titration method (reference value: 8 ug/ml); conditions: dose 16.0 µg/ml
[8] = biological target: T1, Multidrug efflux pump subunit AcrB (Escherichia coli (strain K12)); assay: Inhibition of AcrB in multidrug-resistant Escherichia coli BW25113 assessed as potentiation of erythromycin-induced antibacterial activity by measuring erythromycin MIC at 64 ug/ml by checkerboard titration method (reference value: 64 ug/ml); conditions: dose 64.0 µg/ml
[9] = biological target: T1, Multidrug efflux pump subunit AcrB (Escherichia coli (strain K12)); assay: Inhibition of AcrB in multidrug-resistant Escherichia coli BW25113 assessed as potentiation of chloramphenicol-induced antibacterial activity by measuring chloramphenicol MIC at 128 ug/ml by checkerboard titration method (reference value: 8 ug/ml); conditions: dose 128.0 µg/ml
[10] = biological target: T1, Multidrug efflux pump subunit AcrB (Escherichia coli (strain K12)); assay: Inhibition of AcrB in multidrug-resistant Escherichia coli BW25113 assessed as potentiation of levofloxacin-induced antibacterial activity by measuring levofloxacin MIC at 16 ug/ml by checkerboard titration method (reference value: 0.06 ug/ml); conditions: dose 16.0 µg/ml
[11] = biological target: T1, Multidrug efflux pump subunit AcrB (Escherichia coli (strain K12)); conditions: Escherichia coli BW25113; dose 16.0 µg/ml
[12] = biological target: T1, Multidrug efflux pump subunit AcrB (Escherichia coli (strain K12)); conditions: Escherichia coli BW25113; dose 64.0 µg/ml
[13] = biological target: T1, Multidrug efflux pump subunit AcrB (Escherichia coli (strain K12)); assay: Inhibition of AcrB in multidrug-resistant Escherichia coli BW25113 assessed as potentiation of erythromycin-induced antibacterial activity by measuring erythromycin MIC at 256 ug/ml by checkerboard titration method (reference value: 64 ug/ml); conditions: dose 256.0 µg/ml
[14] = biological target: T1, Multidrug efflux pump subunit AcrB (Escherichia coli (strain K12)); assay: Inhibition of AcrB in multidrug-resistant Escherichia coli BW25113 assessed as potentiation of chloramphenicol-induced antibacterial activity by measuring chloramphenicol MIC at 32 ug/ml by checkerboard titration method (reference value: 8 ug/ml); conditions: dose 32.0 µg/ml
[15] = biological target: T1, Multidrug efflux pump subunit AcrB (Escherichia coli (strain K12)); assay: Inhibition of AcrB in multidrug-resistant Escherichia coli BW25113 assessed as potentiation of tetraphenylphosphonium-induced antibacterial activity by measuring tetraphenylphosphonium MIC at 32 ug/ml by checkerboard titration method (reference value: 1024 ug/ml); conditions: dose 32.0 µg/ml
[16] = biological target: T1, Multidrug efflux pump subunit AcrB (Escherichia coli (strain K12)); assay: Inhibition of AcrB in multidrug-resistant Escherichia coli BW25113 assessed as potentiation of tetraphenylphosphonium-induced antibacterial activity by measuring tetraphenylphosphonium MIC at 256 ug/ml by checkerboard titration method (reference value: 1024 ug/ml); conditions: dose 256.0 µg/ml
[17] = biological target: T1, Multidrug efflux pump subunit AcrB (Escherichia coli (strain K12)); assay: Inhibition of AcrB in multidrug-resistant Escherichia coli BW25113 assessed as potentiation of tetraphenylphosphonium-induced antibacterial activity by measuring tetraphenylphosphonium MIC at 64 ug/ml by checkerboard titration method (reference value: 1024 ug/ml); conditions: dose 64.0 µg/ml
[18] = biological target: T1, Multidrug efflux pump subunit AcrB (Escherichia coli (strain K12)); assay: Inhibition of AcrB in multidrug-resistant Escherichia coli BW25113 assessed as potentiation of erythromycin-induced antibacterial activity by measuring erythromycin MIC at 32 ug/ml by checkerboard titration method (reference value: 64 ug/ml); conditions: dose 32.0 µg/ml
[19] = biological target: T1, Multidrug efflux pump subunit AcrB (Escherichia coli (strain K12)); assay: Inhibition of AcrB in multidrug-resistant Escherichia coli BW25113 assessed as potentiation of chloramphenicol-induced antibacterial activity by measuring chloramphenicol MIC at 64 ug/ml by checkerboard titration method (reference value: 8 ug/ml); conditions: dose 64.0 µg/ml
[20] = biological target: T1, Multidrug efflux pump subunit AcrB (Escherichia coli (strain K12)); assay: Inhibition of AcrB in multidrug-resistant Escherichia coli BW25113 assessed as potentiation of chloramphenicol-induced antibacterial activity by measuring chloramphenicol MIC at 256 ug/ml by checkerboard titration method (reference value: 8 ug/ml); conditions: dose 256.0 µg/ml
[21] = biological target: T1, Multidrug efflux pump subunit AcrB (Escherichia coli (strain K12)); conditions: Escherichia coli BW25113; dose 256.0 µg/ml
[22] = biological target: T1, Multidrug efflux pump subunit AcrB (Escherichia coli (strain K12)); assay: Inhibition of AcrB in multidrug-resistant Escherichia coli BW25113 assessed as potentiation of erythromycin-induced antibacterial activity by measuring erythromycin MIC at 16 ug/ml by checkerboard titration method (reference value: 64 ug/ml); conditions: dose 16.0 µg/ml
[23] = biological target: T1, Multidrug efflux pump subunit AcrB (Escherichia coli (strain K12)); assay: Inhibition of AcrB in multidrug-resistant Escherichia coli BW25113 assessed as potentiation of tetraphenylphosphonium-induced antibacterial activity by measuring tetraphenylphosphonium MIC at 16 ug/ml by checkerboard titration method (reference value: 1024 ug/ml); conditions: dose 16.0 µg/ml
[24] = biological target: T1, Multidrug efflux pump subunit AcrB (Escherichia coli (strain K12)); assay: Inhibition of AcrB in multidrug-resistant Escherichia coli BW25113 assessed as potentiation of levofloxacin-induced antibacterial activity by measuring levofloxacin MIC at 256 ug/ml by checkerboard titration method (reference value: 0.06 ug/ml); conditions: dose 256.0 µg/ml
[25] = biological target: T1, Multidrug efflux pump subunit AcrB (Escherichia coli (strain K12)); conditions: Escherichia coli BW25113; dose 32.0 µg/ml

## CC[C@H]1OC(=O)[C@H](C)[C@@H](O[C@H]2C[C@@](C)(OC)[C@@H](O)[C@H](C)O2)[C@H](C)[C@@H](O[C@@H]2O[C@H](C)C[C@H](N(C)C)[C@H]2O)[C@](C)(O)C[C@@H](C)C(=O)[C@H](C)[C@@H](O)[C@]1(C)O [ERYTHROMYCIN]
Escherichia coli
  MIC: 4 µg/mL (≈ 5.45 µM)

## C[C@H]1COc2c(N3CCN(C)CC3)c(F)cc3c(=O)c(C(=O)O)cn1c23.C[C@H]1COc2c(N3CCN(C)CC3)c(F)cc3c(=O)c(C(=O)O)cn1c23.O [LEVOFLOXACIN]
Escherichia coli
  MIC: 0.04 µg/mL

## c1ccc([P+](c2ccccc2)(c2ccccc2)c2ccccc2)cc1 [TETRAPHENYLPHOSPHONIUM]
Escherichia coli
  MIC: 32 µg/mL

## C[C@@H](Cc1ccc(O)c(O)c1)[C@@H](C)Cc1ccc(O)c(O)c1
[1]
  MIC: 0.03 µg/mL
[2]
  MIC: 0.03 µg/mL
[3]
  MIC: 128 µg/mL
[4]
  MIC: 64 µg/mL
[5]
  MIC: 0.06 µg/mL
[6]
  MIC: 16 µg/mL (≈ 52.9 µM)
[7]
  MIC: 8 µg/mL
[8]
  MIC: 64 µg/mL
[9]
  MIC: 4 µg/mL
[10]
  MIC: 0.06 µg/mL
[11]
  MIC: 16 µg/mL (≈ 52.9 µM)
[12]
  MIC: 16 µg/mL (≈ 52.9 µM)
[13]
  MIC: 32 µg/mL
[14]
  MIC: 8 µg/mL
[15]
  MIC: 1020 µg/mL
[16]
  MIC: 64 µg/mL
[17]
  MIC: 1020 µg/mL
[18]
  MIC: 64 µg/mL
[19]
  MIC: 8 µg/mL
[20]
  MIC: 2 µg/mL
[21]
  MIC: 16 µg/mL (≈ 52.9 µM)
[22]
  MIC: 64 µg/mL
[23]
  MIC: 1020 µg/mL
[24]
  MIC: 0.03 µg/mL
[25]
  MIC: 16 µg/mL (≈ 52.9 µM)
